For data set [1], the target named is T1, Amine oxidase [flavin-containing] B (Homo sapiens, UniProt P27338).
T1 sequence (P27338 whole entry): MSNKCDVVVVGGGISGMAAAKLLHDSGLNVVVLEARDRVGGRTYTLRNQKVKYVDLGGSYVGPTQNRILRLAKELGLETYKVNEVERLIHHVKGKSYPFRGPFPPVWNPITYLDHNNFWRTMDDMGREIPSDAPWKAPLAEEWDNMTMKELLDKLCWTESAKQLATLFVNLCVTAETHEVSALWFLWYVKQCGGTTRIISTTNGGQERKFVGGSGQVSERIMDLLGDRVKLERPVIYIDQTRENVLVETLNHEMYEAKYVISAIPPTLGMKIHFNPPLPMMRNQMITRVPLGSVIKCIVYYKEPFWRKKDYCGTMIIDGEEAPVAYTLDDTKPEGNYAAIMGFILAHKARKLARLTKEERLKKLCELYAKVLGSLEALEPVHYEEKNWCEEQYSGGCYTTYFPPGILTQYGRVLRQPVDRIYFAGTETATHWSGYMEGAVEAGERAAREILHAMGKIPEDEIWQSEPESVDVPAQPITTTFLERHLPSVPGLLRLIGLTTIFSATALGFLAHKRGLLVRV
Put plainly: Inhibition of human recombinant microsomal MAO-B expressed in baculovirus infected BTI-TN-5B1-4 cells assessed as reduction in production of H202 using p-tyramine as substrate incubated for 30 mins followed by substrate addition by horse radish peroxidase/Amplex red reagent based fluorescence assay. It is filed as cell-based.

Data set [2] deals with T2, Amine oxidase [flavin-containing] A (Homo sapiens, UniProt P21397).
T2 sequence (P21397 whole entry): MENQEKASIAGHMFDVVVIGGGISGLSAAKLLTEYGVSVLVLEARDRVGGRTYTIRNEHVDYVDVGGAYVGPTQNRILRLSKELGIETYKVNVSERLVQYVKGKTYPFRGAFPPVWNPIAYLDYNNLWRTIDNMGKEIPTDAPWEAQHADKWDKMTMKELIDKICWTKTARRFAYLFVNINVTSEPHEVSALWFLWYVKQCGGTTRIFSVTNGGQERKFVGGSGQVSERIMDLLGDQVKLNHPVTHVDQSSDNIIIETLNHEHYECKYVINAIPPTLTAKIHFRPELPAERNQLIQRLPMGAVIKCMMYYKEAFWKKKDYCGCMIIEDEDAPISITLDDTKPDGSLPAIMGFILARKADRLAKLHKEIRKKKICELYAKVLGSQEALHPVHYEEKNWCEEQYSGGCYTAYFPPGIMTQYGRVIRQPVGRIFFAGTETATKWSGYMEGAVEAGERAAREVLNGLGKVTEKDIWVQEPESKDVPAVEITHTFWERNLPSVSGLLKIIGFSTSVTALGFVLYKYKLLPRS
Put plainly: Inhibition of human recombinant microsomal MAO-A expressed in baculovirus infected BTI-TN-5B1-4 cells assessed as reduction in production of H202 using p-tyramine as substrate incubated for 30 mins followed by substrate addition by horse radish peroxidase/Amplex red reagent based fluorescence assay. It is filed as cell-based. Conditions: read-out: IC50.

Another data set deals with Acetylcholinesterase (Electrophorus electricus, UniProt O42275). Put plainly: Inhibition of electric eel AChE assessed as reduction in production of H202 using acetylcholine as substrate incubated for 15 mins followed by substrate addition by horse radish peroxidase/Amplex red reagent based fluorescence assay.
Another data set is filed under the species Homo sapiens. Put plainly: Selectivity index, ratio of IC50 for human recombinant microsomal MAO- A expressed in baculovirus infected BTI-TN-5B1- 4 cells using p-tyramine as substrate to IC50 for human recombinant microsomal MAO- B expressed in baculovirus infected BTI-TN-5B1- 4 cells using p-tyramine as substrate by horse radish peroxidase/Amplex red reagent based fluorescence assay. Put shortly: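 Recombinant hMAO-A (1.1 µg) or hMAO-B (7.5 µg) preincubated with inhibitor over a concentration range for 30 min at 37 °C in 0.05 M sodium phosphate, pH 7.4. Reaction started with 1 mM p-tyramine, 200 µM Amplex Red and 1 U/mL HRP (final concentrations). H₂O₂ was read by fluorescence (ex 545/em 590 nm) after 30 min dark incubation. Background without enzyme was subtracted; vehicle served as control.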

Data set [3] has as its target Acetylcholinesterase (Electrophorus electricus) (UniProt O42275). Put plainly: Reversible inhibition of electric eel AChE assessed as recovery of enzyme activity at 100 times IC50 using acetylcholine as substrate relative to control.
Data set [4] has the same target. Put plainly: Reversible inhibition of electric eel AChE assessed as recovery of enzyme activity at 10 times IC50 using acetylcholine as substrate relative to control.
Data set [5] shares this target. Put plainly: Reversible inhibition of electric eel AChE assessed as recovery of enzyme activity at IC50 using acetylcholine as substrate relative to control.
Data set [6] shares this target. Put plainly: Reversible inhibition of electric eel AChE assessed as recovery of enzyme activity at 0.1 times IC50 using acetylcholine as substrate relative to control.
Data set [7] deals with SH-SY5Y. Put plainly: Inhibition of ROS generation in human SH-SY5Y cells at 1 uM measured after 24 hrs by DCF-DA dye based fluorescence assay relative to control. It is filed as functional. The procedure, abridged:
(§1)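 SH-SY5Y cells, about 10,000/well, grown 24 h in DMEM/F-12 with 10% FBS, horse serum and 1% penicillin. Washed with PBS, then exposed to compound without FBS for 24 h (1, 5, 25 μM). Rinsed three times in PBS, loaded with H2DCF-DA (50 μM) for 30 min at 37 °C, rinsed again. Fluorescence read at ex 478 / em 518 nm.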

The subject of data set [8] is SH-SY5Y. Put plainly: Inhibition of ROS generation in human SH-SY5Y cells at 5 uM measured after 24 hrs by DCF-DA dye based fluorescence assay relative to control. It is filed as functional. The procedure, abridged:
as §1

The test system of data set [9] is SH-SY5Y. Put plainly: Inhibition of ROS generation in human SH-SY5Y cells at 25 uM measured after 24 hrs by DCF-DA dye based fluorescence assay relative to control. It is filed as functional. The procedure, abridged:
as §1

Data set [10] deals with SH-SY5Y. Put plainly: Neuroprotective activity against 6-OHDA induced toxicity in human SH-SY5Y cells assessed as cell viability at 25 uM preincubated for 4 hrs followed by 6-OHDA addition and measured after 24 hrs by MTT assay (reference value: 48.52 %). It is filed as functional. Conditions: read-out: Activity.
The subject of data set [11] is SH-SY5Y. Put plainly: Neuroprotective activity against 6-OHDA induced toxicity in human SH-SY5Y cells assessed as cell viability at 5 uM preincubated for 4 hrs followed by 6-OHDA addition and measured after 24 hrs by MTT assay (reference value: 48.52 %). It is filed as functional. Conditions: read-out: Activity.
For data set [12], the system named is SH-SY5Y. Put plainly: Neuroprotective activity against 6-OHDA induced toxicity in human SH-SY5Y cells assessed as cell viability at 1 uM preincubated for 4 hrs followed by 6-OHDA addition and measured after 24 hrs by MTT assay (reference value: 48.52 %). It is filed as functional. Conditions: read-out: Activity.
The nature of data set [13]: Metal chelating activity of the compound assessed as formation of Cu2+ complex at 50 uM by UV-vis spectrophotometric analysis. The procedure, abridged: (§2)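 Absorption spectra recorded by UV–vis spectrophotometry for compound alone (50 μM final) and with CuSO₄, FeSO₄ or FeCl₃ (50 μM final); chelation judged from spectral change.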
The nature of data set [14]: Metal chelating activity of the compound assessed as formation of Fe2+ complex at 50 uM by UV-vis spectrophotometric analysis. The procedure, abridged: as §2
Data set [15] is described as follows: Metal chelating activity of the compound assessed as formation of Fe3+ complex at 50 uM by UV-vis spectrophotometric analysis. The procedure, abridged:
as §2

Data set [16] is described as follows: Cytotoxicity against human SH-SY5Y cells assessed as cell viability at 1 uM measured after 24 hrs by MTT assay relative to control. It is filed as cell-based. Conditions: read-out: Activity. Put shortly: (§3)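 SH-SY5Y cells, about 10,000/well, grown 24 h in DMEM/F-12 with 10% FBS, horse serum and 1% penicillin. Exposed to compound at 1, 5 or 25 μM for 24 h, serum-free, at 37 °C, 5% CO2. MTT added, 4 h at 37 °C, formazan dissolved in DMSO, OD read at 595 nm. Viability expressed relative to control.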

Data set [17] is described as follows: Cytotoxicity against human SH-SY5Y cells assessed as cell viability at 5 uM measured after 24 hrs by MTT assay relative to control. It is filed as cell-based. Conditions: read-out: Activity. Put shortly:
as §3

Data set [18] can be described thus: Cytotoxicity against human SH-SY5Y cells assessed as cell viability at 25 uM measured after 24 hrs by MTT assay relative to control. It is filed as cell-based. Conditions: read-out: Activity. Put shortly: as §3
Data set [19] in a line: Octanol/water partition coefficient, logP of compound. It is filed as physicochemical.
For data set [20], the target named is Acetylcholinesterase (Electrophorus electricus) (UniProt O42275). Conditions: at 1 to 5 µM.

Activity calls are given as the source filed them. The rule behind the calls is not given here.

Acetylcholinesterase (Electrophorus electricus), sequence (O42275 24-633 limits assumed): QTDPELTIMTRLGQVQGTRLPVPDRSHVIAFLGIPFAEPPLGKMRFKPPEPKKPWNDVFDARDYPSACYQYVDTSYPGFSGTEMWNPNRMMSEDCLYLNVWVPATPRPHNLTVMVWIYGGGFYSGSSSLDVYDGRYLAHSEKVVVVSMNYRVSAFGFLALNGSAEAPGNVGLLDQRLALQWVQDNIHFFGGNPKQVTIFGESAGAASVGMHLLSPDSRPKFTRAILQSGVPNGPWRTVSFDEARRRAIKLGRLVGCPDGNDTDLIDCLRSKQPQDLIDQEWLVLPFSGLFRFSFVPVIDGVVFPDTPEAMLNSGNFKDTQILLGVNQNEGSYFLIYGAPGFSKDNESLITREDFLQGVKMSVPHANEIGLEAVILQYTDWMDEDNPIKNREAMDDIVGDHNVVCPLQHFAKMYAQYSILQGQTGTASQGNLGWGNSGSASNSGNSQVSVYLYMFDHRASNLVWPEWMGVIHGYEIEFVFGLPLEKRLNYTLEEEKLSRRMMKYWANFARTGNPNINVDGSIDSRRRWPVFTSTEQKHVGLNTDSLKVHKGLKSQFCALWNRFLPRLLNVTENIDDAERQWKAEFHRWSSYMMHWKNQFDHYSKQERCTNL
Acetylcholinesterase, sequence (O42275 whole entry): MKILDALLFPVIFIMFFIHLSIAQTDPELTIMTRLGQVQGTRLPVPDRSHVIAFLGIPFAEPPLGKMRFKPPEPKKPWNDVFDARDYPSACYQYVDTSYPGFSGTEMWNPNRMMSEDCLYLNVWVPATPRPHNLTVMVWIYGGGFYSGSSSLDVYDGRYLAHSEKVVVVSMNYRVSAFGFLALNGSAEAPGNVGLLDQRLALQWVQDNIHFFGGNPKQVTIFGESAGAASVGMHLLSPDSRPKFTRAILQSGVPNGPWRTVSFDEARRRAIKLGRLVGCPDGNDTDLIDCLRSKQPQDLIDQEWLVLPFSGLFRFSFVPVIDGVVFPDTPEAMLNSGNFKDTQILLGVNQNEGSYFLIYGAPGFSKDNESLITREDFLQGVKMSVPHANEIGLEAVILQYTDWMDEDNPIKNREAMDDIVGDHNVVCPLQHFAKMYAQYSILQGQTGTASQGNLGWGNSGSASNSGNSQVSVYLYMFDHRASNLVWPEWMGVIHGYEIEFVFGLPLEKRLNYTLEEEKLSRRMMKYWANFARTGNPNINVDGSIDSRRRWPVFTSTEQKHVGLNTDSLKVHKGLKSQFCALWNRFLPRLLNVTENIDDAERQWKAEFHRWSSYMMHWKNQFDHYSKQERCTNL

Regarding `C#CCOc1ccc(-c2cc(-c3cccc(OCC#C)c3)nc(N)n2)cc1`, the half-maximal inhibitory concentration (IC50) amounted to 1490 nM in [1], 24.1 µM in [2] and 1740 nM on Acetylcholinesterase. Moreover, the Ratio IC50 in the data set filed under Homo sapiens is 16.1. The inhibition is 7.35% in data set [3], 12.3% in data set [4], 41.8% in data set [5] and 82.8% in [6]. The inhibition at 1 µM in the data set with SH-SY5Y [7] came to 68.3%. Besides, the inhibition at 5 µM in the data set on SH-SY5Y [8] turned out to be 47.2%. In the data set on SH-SY5Y [9], this molecule yielded an inhibition at 25 µM of 41%. The viability at 25 µM in the data set with SH-SY5Y [10] was found to be 52.3%. Also, the viability at 5 µM in the data set with SH-SY5Y [11] was determined as 59.5%. In the data set with SH-SY5Y [12], the viability at 1 µM is 60.5%. The result in data set [13], in data set [14] and in [15] was inactive. In [16], the viability at 24 h, 1 µM is 87.3%. Also, in data set [17], the viability at 24 h, 5 µM is 79.6%. In addition, the viability at 24 h, 25 µM in [18] was determined as 69.2%. This molecule displayed a log partition coefficient (logP) in data set [19] of 4.51. The inhibition entry in [20] is “Active”.
With `C#CCOc1ccc(-c2cc(-c3ccc(OCC#C)cc3)nc(N)n2)cc1`, the IC50 in [1] was 3300 nM; in data set [2], 32.1 µM; at Acetylcholinesterase, 1350 nM. Moreover, the Ratio IC50 in the data set filed under Homo sapiens worked out at 9.7. Further, the inhibition in data set [3] amounted to 3.4%; in [4], 10.2%; in data set [5], 42.4%; in [6] it was 66.5%. This molecule returned an inhibition at 1 µM with SH-SY5Y [7] of 89.8%. Moreover, the inhibition at 5 µM with SH-SY5Y [8] turned out to be 30%. The molecule also yielded an inhibition at 25 µM with SH-SY5Y [9] of 25.9%. Also, the viability at 25 µM in the data set on SH-SY5Y [10] worked out at 53.6%. Besides, the viability at 5 µM in the data set on SH-SY5Y [11] stood at 62.4%. For the same molecule, the viability at 1 µM with SH-SY5Y [12] was determined as 66.6%. The outcome in data set [13], in data set [14] and in data set [15] was inactive. The viability at 24 h, 1 µM in data set [16] worked out at 79%. Moreover, the viability at 24 h, 5 µM in [17] stood at 73%. Besides, the viability at 24 h, 25 µM in data set [18] is 72.6%. In [19], the log partition coefficient (logP) was determined as 4.52.

For the origin of these results see ChEMBL document CHEMBL4350993, “Dipropargyl substituted diphenylpyrimidines as dual inhibitors of monoamine oxidase and acetylcholinesterase” (Eur J Med Chem, 2019).
